Assay [1] is described as follows: Binding affinity to biotinylated duplex DNA (unknown origin) up to by surface plasmon resonance analysis. In short, it runs like this:
(§1)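 SPR with a Neutravidin-coated sensor chip. Biotinylated duplex DNA and biotinylated HTG21 were folded in running buffer (50 mM Tris-HCl, 100 mM KCl, pH 7.4, 0.005% Tween20) and immobilized. A range of ligand concentrations was injected simultaneously over G-quadruplex, duplex and blank reference channels. Binding plots from sensorgrams gave equilibrium constants (KD).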

For assay [2], the species on record is Homo sapiens. Put plainly: Binding affinity to human telomeric G-quadruplex 5'-d(GGG[TTAGGG]3)-3' DNA assessed as induction of conformation conversion from antiparallel to parallel type at 25 uM after 5 mins by circular dichroism spectroscopic analysis.
Assay [3] is filed under the species Homo sapiens. Put plainly: Binding affinity to human telomeric G-quadruplex 5'-d(GGG[TTAGGG]3)-3' DNA assessed as change in melting temperature at 25 uM measured at 290 nM wavelength by circular dichroism spectroscopic analysis. Summed up: (§2)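 HTG21 in 10 mM Tris-HCl, pH 7.4, 60 mM KCl. CD melting profiles were read at 265 nm and at 290 nm, and ΔTm was determined from them.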

Assay [4] is filed under the species Homo sapiens. Put plainly: Binding affinity to human telomeric G-quadruplex 5'-d(GGG[TTAGGG]3)-3' DNA assessed as change in melting temperature at 25 uM measured at 265 nM wavelength by circular dichroism spectroscopic analysis. Summed up: as §2
A short description of assay [5]: Binding affinity to human biotinylated telomeric G-quadruplex 5'-d(GGG[TTAGGG]3)-3' DNA by surface plasmon resonance analysis. Summed up:
as §1

Assay [6] can be described thus: Binding affinity to biotinylated duplex DNA (unknown origin) by surface plasmon resonance analysis. Summed up: as §1
Assay [7] deals with Telomerase reverse transcriptase (Homo sapiens, UniProt O14746). In words: Inhibition of telomerase in human HL60 cell extract by TRAP-LIG assay. Also on record: species or system HL-60. Summed up: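 TRAP-LIG: compounds added to telomerase reaction mix containing HL60 cell extract. Ligand removed after enzyme incubation, before amplification. Purified extended products PCR-amplified for 35 cycles (94 °C 30 s, 61 °C 1 min, 72 °C 1 min). IC50 determined.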
Telomerase reverse transcriptase, sequence (O14746 whole entry): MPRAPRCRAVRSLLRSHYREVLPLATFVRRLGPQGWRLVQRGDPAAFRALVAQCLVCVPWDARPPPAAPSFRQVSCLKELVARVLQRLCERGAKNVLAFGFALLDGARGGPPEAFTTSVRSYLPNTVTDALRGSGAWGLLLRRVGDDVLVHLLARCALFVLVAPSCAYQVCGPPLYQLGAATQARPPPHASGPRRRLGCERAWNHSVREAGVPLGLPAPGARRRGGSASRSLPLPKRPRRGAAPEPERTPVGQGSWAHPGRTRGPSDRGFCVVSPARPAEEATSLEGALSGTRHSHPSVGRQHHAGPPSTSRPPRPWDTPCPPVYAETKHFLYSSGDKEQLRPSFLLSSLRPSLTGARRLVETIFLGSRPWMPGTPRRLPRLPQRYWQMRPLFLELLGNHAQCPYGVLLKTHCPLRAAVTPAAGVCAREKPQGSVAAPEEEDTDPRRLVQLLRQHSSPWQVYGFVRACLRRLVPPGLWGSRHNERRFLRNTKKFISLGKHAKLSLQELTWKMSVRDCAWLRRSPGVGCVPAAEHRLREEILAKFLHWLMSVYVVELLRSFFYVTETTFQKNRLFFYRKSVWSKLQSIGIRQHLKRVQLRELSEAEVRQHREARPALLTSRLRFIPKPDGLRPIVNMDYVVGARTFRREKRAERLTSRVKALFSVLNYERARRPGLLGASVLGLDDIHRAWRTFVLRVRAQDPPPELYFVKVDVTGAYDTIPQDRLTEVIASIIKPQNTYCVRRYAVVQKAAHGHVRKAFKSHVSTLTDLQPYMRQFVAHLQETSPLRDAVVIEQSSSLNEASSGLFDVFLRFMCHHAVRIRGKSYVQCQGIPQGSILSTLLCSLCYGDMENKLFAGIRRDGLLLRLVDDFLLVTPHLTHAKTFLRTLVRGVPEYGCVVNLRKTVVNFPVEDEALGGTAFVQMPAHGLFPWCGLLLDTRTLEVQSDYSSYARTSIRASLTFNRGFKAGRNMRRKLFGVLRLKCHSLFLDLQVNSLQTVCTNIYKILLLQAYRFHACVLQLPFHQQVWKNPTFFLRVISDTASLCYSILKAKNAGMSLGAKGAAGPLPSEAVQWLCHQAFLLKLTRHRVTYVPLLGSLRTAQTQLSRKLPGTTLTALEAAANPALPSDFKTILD

For assay [8], the species on record is Homo sapiens. In words: Binding affinity to human biotinylated telomeric G-quadruplex 5'-d(GGG[TTAGGG]3)-3' DNA up to 20 uM by surface plasmon resonance analysis. In short, it runs like this:
as §1

The subject of assay [9] is HL-60. In words: Binding affinity to G-quadruplex DNA in human HL60 cells assessed as telomere shortening at 1 uM after 12 days by restriction fragment length assay. The format is cell-based. In short, it runs like this:
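HL60 cells exposed to ligand for 12 days. Genomic DNA digested with Hinf1/Rsa1, run on 0.8% agarose gel and transferred to nylon membrane. DNA fixed by baking at 120 °C for 20 min. Membrane hybridized with DIG-labelled telomeric-repeat probe, then detected with anti-DIG-alkaline phosphatase.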

Assay [10] relates to HL-60. In words: Induction of senescence in human HL60 cells assessed as increase in proportion of enlarged and flattened cells at 1 uM after 12 days by senescence-associated beta-galactosidase activity based optical microscopic analysis. Format: functional, cell-based. In short, it runs like this: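 HL60 cells treated continuously for 12 days; 0.1% DMSO as control. Cells fixed 15 min at room temperature in 2% formaldehyde/0.2% glutaraldehyde, then washed with PBS. Stained overnight at 37 °C with 1 mg/mL X-gal solution. Enlarged, flattened, stained cells viewed by optical microscopy.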

Assay [11] concerns HL-60. In words: Cytotoxicity against human HL60 cells treated every 3 days up to 12 days. The format is functional, cell-based.
Assay [12] has as its system HL-60. Put plainly: Cytotoxicity against human HL60 cells at 0.5 to 1 uM treated every 3 days up to 12 days relative to control. Format: functional, cell-based.
Assay [13] has as its system HL-60. Put plainly: Cytotoxicity against human HL60 cells after 48 hrs by MTT assay. Format: functional, cell-based. Conditions: HL-60, 48 h. In short, it runs like this: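 HL60 cells seeded at 1.0 × 10³ per well and exposed to a range of concentrations for 48 h at 37 °C, 5% CO₂. MTT (5 mg/mL) added for 4 h. Formazan dissolved in DMSO and OD read at 570 nm. Each dose tested in triplicate; IC50 derived from mean OD versus concentration curves.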

Assay [14] relates to HL-60. Put plainly: Binding affinity to G-quadruplex DNA in human HL60 cells assessed as telomere shortening at 0.01 to 1 uM after 12 days by restriction fragment length assay.

The values below come from ChEMBL document CHEMBL2375255, “New quinazoline derivatives for telomeric G-quadruplex DNA: effects of an added phenyl group on quadruplex binding ability” (Eur J Med Chem, 2013).

SMILES strings stand for the structures. Calls of active or inactive are those of the source. The calls are words filed in the database; no cut-off is given here.

For `CN(C)CCCNc1nc(-c2ccc(Cl)cc2NC(=O)c2ccc(NC(=O)CCN3CCN(C)CC3)cc2)nc2ccccc12`, the result in assay [1] was inactive. For the same compound, in the assay filed under Homo sapiens [2], the outcome was Active. In addition, the figures for the shift in melting temperature (ΔTm) in the assay filed under Homo sapiens [3] and in the assay listed under Homo sapiens [4] were 3.4 °C and over 28 °C, respectively. The compound also yielded a Kd in assay [5] of 0.276 µM.
The corresponding values for `CCN(CC)CCC(=O)Nc1ccc(C(=O)Nc2cc(Cl)ccc2-c2nc(NCCCN(C)C)c3ccccc3n2)cc1` are “inactive”, “Active”, 2.8 °C, 21.9 °C and 0.302 µM.
Regarding `CN(C)CCCNc1nc(-c2ccccc2NC(=O)c2ccc(NC(=O)CN3CCN(C)CC3)cc2)nc2ccccc12`, the result in the assay filed under Homo sapiens [2] was Active. In addition, the ΔTm in the assay listed under Homo sapiens [3] came out at 7.4 °C; in the assay filed under Homo sapiens [4] it was 21.8 °C. Also, the dissociation constant (Kd) in [6] is 39.7 µM; in assay [5], 2.75 µM.
Take `CN(C)CCCNCCC(=O)Nc1ccc(C(=O)Nc2ccccc2-c2nc(NCCCN(C)C)c3ccccc3n2)cc1`: in assay [1], the outcome was inactive. In the assay listed under Homo sapiens [2], the outcome was Active. Besides, in the assay filed under Homo sapiens [4], the ΔTm was over 28 °C. This compound also came in with an IC50 in assay [7] of 30.9 µM. Moreover, in assay [5], the equilibrium dissociation constant (Kd) worked out at 1.11 µM.
Regarding `CN(C)CCCNc1nc(-c2ccccc2NC(=O)c2ccc(NC(=O)CN3CCOCC3)cc2)nc2ccccc12`, the outcome in the assay filed under Homo sapiens [2] was Active. Moreover, the values for the ΔTm in the assay listed under Homo sapiens [3] and in the assay filed under Homo sapiens [4] were 4.7 °C and 11.9 °C, respectively.
Take `CN(C)CCCNc1nc(-c2ccccc2NC(=O)CCN2CCN(C)CC2)nc2ccccc12`: the result in the assay listed under Homo sapiens [8] was inactive. Moreover, the result in the assay listed under Homo sapiens [2] was Active. Besides, the ΔTm in the assay listed under Homo sapiens [3] was found to be 2.1 °C; in the assay listed under Homo sapiens [4], 8 °C.
Regarding `CN(C)CCCNc1nc(-c2ccccc2NC(=O)c2ccc(NC(=O)CN3CCCC3)cc2)nc2ccccc12`, the outcome in the assay filed under Homo sapiens [2] was Active. Also, the ΔTm in the assay listed under Homo sapiens [3] amounted to 11.7 °C; in the assay filed under Homo sapiens [4], 21.4 °C.
In the case of `CN(C)CCCNc1c2ccccc2nc2c1[nH]c1ccccc12`, in the assay filed under Homo sapiens [2], the outcome was inactive. Besides, the ΔTm in the assay filed under Homo sapiens [3] was 8 °C; in the assay filed under Homo sapiens [4] it was 11.2 °C. The figures for the Kd in [6] and in assay [5] were 5.02 µM and 28 µM, respectively.
Consider `CN(C)CCCNc1nc(-c2ccc(Cl)cc2NC(=O)c2ccc(NC(=O)CCN3CCCC3)cc2)nc2ccccc12`, for which the result in assay [1] was inactive. Further, the result in the assay listed under Homo sapiens [2] was Active. In addition, the ΔTm in the assay listed under Homo sapiens [3] was 5.7 °C; in the assay filed under Homo sapiens [4], over 28 °C. The same compound yielded an equilibrium dissociation constant (Kd) in assay [5] of 0.227 µM.
As to `CN(C)CCCNc1nc(-c2ccccc2NC(=O)CN2CCCC2)nc2ccccc12`, the outcome in the assay filed under Homo sapiens [2] was Active. For the same compound, the shift in melting temperature (ΔTm) was found to be 2.6 °C in the assay listed under Homo sapiens [3] and 7.3 °C in the assay filed under Homo sapiens [4].
In the case of `CN(C)CCCNc1nc(-c2ccccc2NC(=O)CCN2CCCC2)nc2ccccc12`, in the assay filed under Homo sapiens [2], the result was Active. Also, the figures for the ΔTm in the assay filed under Homo sapiens [3] and in the assay listed under Homo sapiens [4] were 3.6 °C and 8.7 °C, respectively.
`CN(C)CCCNCCC(=O)Nc1ccccc1-c1nc(NCCCN(C)C)c2ccccc2n1`: in the assay filed under Homo sapiens [2], the outcome was Active. Further, the values for the ΔTm in the assay filed under Homo sapiens [3] and in the assay listed under Homo sapiens [4] were 6.2 °C and 12.4 °C, respectively. Moreover, the Kd in assay [6] was 7.9 µM; in [5], 3.36 µM. The IC50 in assay [7] was over 50 µM.
With `CN(C)CCCNc1nc(-c2ccccc2NC(=O)CCN2CCOCC2)nc2ccccc12`, in the assay filed under Homo sapiens [2], the result was inactive. In addition, the ΔTm amounted to 0.9 °C in the assay filed under Homo sapiens [3] and 4.3 °C in the assay filed under Homo sapiens [4].
As for `CN(C)CCCNc1nc(-c2ccccc2NC(=O)c2ccc(NC(=O)CCN3CCOCC3)cc2)nc2ccccc12`, in the assay filed under Homo sapiens [2], the outcome was Active. Also, the ΔTm in the assay listed under Homo sapiens [3] came out at 8.2 °C; in the assay listed under Homo sapiens [4], 15.3 °C.
Regarding `CN(C)CCCNCCC(=O)Nc1ccc(C(=O)Nc2cc(Cl)ccc2-c2nc(NCCCN(C)C)c3ccccc3n2)cc1`, the outcome in assay [1] was inactive. Also, the outcome in the assay filed under Homo sapiens [2], with HL-60 [9], in the assay with HL-60 [10], in the assay with HL-60 [12] and in the assay on HL-60 [14] was Active. Moreover, the ΔTm in the assay filed under Homo sapiens [3] was 14.8 °C; in the assay listed under Homo sapiens [4] it was over 28 °C. Further, in the assay with HL-60 [11], the Activity entry is “Dose-dependent effect”. Further, the values for the IC50 (in the assay on HL-60 [13]; in assay [7]) were 1.7 µM and 2.3 µM, respectively. The same compound gave a Kd in [5] of 0.379 µM.
With `CN(C)CCCNc1nc(-c2ccc(Cl)cc2NC(=O)c2ccc(NC(=O)CCN3CCOCC3)cc2)nc2ccccc12`, the result in assay [1] was inactive. In addition, the outcome in the assay listed under Homo sapiens [2] was Active. In addition, the values for the ΔTm in the assay listed under Homo sapiens [3] and in the assay filed under Homo sapiens [4] were 4.7 °C and 21.6 °C, respectively. The compound also came in with a dissociation constant Kd in assay [5] of 3.06 µM.
On to `CN(C)CCCNc1nc(-c2ccccc2NC(=O)CN2CCN(C)CC2)nc2ccccc12`, for which the outcome in the assay listed under Homo sapiens [8] and in the assay listed under Homo sapiens [2] was inactive. Also, the shift in melting temperature (ΔTm) is 0.6 °C in the assay listed under Homo sapiens [3] and 3.1 °C in the assay listed under Homo sapiens [4].
Regarding `CCN(CC)CCC(=O)Nc1ccccc1-c1nc(NCCCN(C)C)c2ccccc2n1`, in the assay listed under Homo sapiens [2], the result was Active. The figures for the ΔTm in the assay listed under Homo sapiens [3] and in the assay listed under Homo sapiens [4] were 2.5 °C and 8.2 °C, respectively.
For `CCN(CC)CC(=O)Nc1ccc(C(=O)Nc2ccccc2-c2nc(NCCCN(C)C)c3ccccc3n2)cc1`, the result in the assay filed under Homo sapiens [2] was Active. For the same compound, the ΔTm came to 11.6 °C in the assay listed under Homo sapiens [3] and 21.6 °C in the assay filed under Homo sapiens [4]. Also, the dissociation constant Kd in assay [6] stood at 11.9 µM; in assay [5], 8.34 µM.
With `CN(C)CCCNc1nc(-c2ccc(Cl)cc2NC(=O)CCN2CCN(C)CC2)nc2ccccc12`, the result in the assay filed under Homo sapiens [2] was Active. Besides, the ΔTm worked out at 4.4 °C in the assay filed under Homo sapiens [3] and 14.4 °C in the assay listed under Homo sapiens [4].
As for `CCN(CC)CCC(=O)Nc1ccc(C(=O)Nc2ccccc2-c2nc(NCCCN(C)C)c3ccccc3n2)cc1`, in the assay filed under Homo sapiens [2], the result was Active. The thermal shift (ΔTm) in the assay filed under Homo sapiens [3] turned out to be 5.4 °C; in the assay listed under Homo sapiens [4], 19.6 °C. Moreover, the Kd in assay [6] was 22 µM; in assay [5], 1.61 µM.
Take `CCN(CC)CC(=O)Nc1ccccc1-c1nc(NCCCN(C)C)c2ccccc2n1`: the result in the assay listed under Homo sapiens [2] was Active. In addition, the ΔTm in the assay filed under Homo sapiens [3] stood at 0.7 °C; in the assay filed under Homo sapiens [4] it was 2.1 °C.
Consider `CN(C)CCCNc1nc(-c2ccccc2NC(=O)c2ccc(NC(=O)CCN3CCN(C)CC3)cc2)nc2ccccc12`, for which, in the assay listed under Homo sapiens [2], the result was Active. Moreover, the ΔTm in the assay filed under Homo sapiens [3] is 8.2 °C; in the assay filed under Homo sapiens [4] it was 21.7 °C. The dissociation constant Kd in [6] came to 13.2 µM; in [5], 1.48 µM.
For `CN(C)CCCNc1nc(-c2ccccc2NC(=O)c2ccc(NC(=O)CCN3CCCC3)cc2)nc2ccccc12`, the outcome in the assay filed under Homo sapiens [2] was Active. Further, the thermal shift (ΔTm) was found to be 4.6 °C in the assay listed under Homo sapiens [3] and 18.7 °C in the assay listed under Homo sapiens [4].
For `CN(C)CCCNc1nc(-c2ccccc2NC(=O)CN2CCOCC2)nc2ccccc12` the same measures were “inactive”, 0 °C and 0.5 °C.
